{"source": "ChEMBL document CHEMBL4680118", "about": "“Cerpegin-derived furo[3,4-c]pyridine-3,4(1H,5H)-diones enhance cellular response to interferons by de novo pyrimidine biosynthesis inhibition” (Eur J Med Chem, 2020)", "assay_type_in_all_cases": "cell-based", "key": {"[1]": {"target": "T1, Dihydroorotate dehydrogenase (quinone), mitochondrial (Homo sapiens, UniProt Q02127)", "T1 sequence (Q02127 whole entry)": "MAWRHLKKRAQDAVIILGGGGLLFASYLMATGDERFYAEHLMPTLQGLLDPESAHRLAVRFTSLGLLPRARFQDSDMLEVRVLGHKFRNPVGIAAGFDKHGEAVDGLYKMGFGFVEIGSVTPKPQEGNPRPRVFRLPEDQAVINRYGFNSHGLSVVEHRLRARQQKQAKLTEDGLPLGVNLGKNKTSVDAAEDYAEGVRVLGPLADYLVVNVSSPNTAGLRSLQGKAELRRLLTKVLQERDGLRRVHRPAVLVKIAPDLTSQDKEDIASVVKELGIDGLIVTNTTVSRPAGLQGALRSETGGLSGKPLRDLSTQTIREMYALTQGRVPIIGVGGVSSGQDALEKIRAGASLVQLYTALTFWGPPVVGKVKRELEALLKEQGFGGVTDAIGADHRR", "assay": "Inhibition of DHODH in human HEK293 cells transfected with ISRE-luciferase reporter gene assessed as increase in 30 IU/ml IFN-alpha stimulated IFIT3 mRNA expression at 80 uM measured after 16 hrs by RT-qPCR analysis relative to control", "summary_of_the_method": "(§1)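 ISRE-Luc HEK cells co-treated with increasing IFN-α concentrations and DMSO or compound (80 µM) for 16 h. Total RNA extracted from 2×10^5 cells with DNase step; qPCR 35 cycles. CT values normalized to RPL13A and unstimulated controls (2^-ΔΔCT), expressed as fold change versus DMSO alone. Three independent experiments; two-way ANOVA with Bonferroni.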"}, "[2]": {"target": "T1, Dihydroorotate dehydrogenase (quinone), mitochondrial", "assay": "Inhibition of DHODH in human HEK293 cells transfected with ISRE-luciferase reporter gene assessed as increase in 125 IU/ml IFN-alpha stimulated IFIT3 mRNA expression at 80 uM measured after 16 hrs by RT-qPCR analysis relative to control", "summary_of_the_method": "as §1"}, "[3]": {"target": "T1, Dihydroorotate dehydrogenase (quinone), mitochondrial", "assay": "Inhibition of DHODH in human HEK293 cells transfected with ISRE-luciferase reporter gene assessed as increase in 60 IU/ml IFN-alpha stimulated IFIT2 mRNA expression at 80 uM measured after 16 hrs by RT-qPCR analysis relative to control", "summary_of_the_method": "as §1"}, "[4]": {"target": "T1, Dihydroorotate dehydrogenase (quinone), mitochondrial", "assay": "Inhibition of DHODH in human HEK293 cells transfected with ISRE-luciferase reporter gene assessed as increase in 60 IU/ml IFN-alpha stimulated IFITM3 mRNA expression at 80 uM measured after 16 hrs by RT-qPCR analysis relative to control", "summary_of_the_method": "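HEK-293 ISRE-Luc cells (DMEM, 10% FCS, 37°C, 5% CO2) were given increasing IFN-α doses together with DMSO or compound at 80 μM, then harvested at 16 h. RNA was extracted from 2×10^5 cells with DNase treatment. Transcripts were run by qPCR for 35 cycles and normalized to RPL13A and to unstimulated controls by 2^-ΔΔCT. Values are fold change versus DMSO; three independent experiments; two-way ANOVA with Bonferroni.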"}, "[5]": {"target": "T1, Dihydroorotate dehydrogenase (quinone), mitochondrial", "assay": "Inhibition of DHODH in […] treated with R848 stimulated cell supernatant assessed as increase in IFN-gamma-containing conditioned supernatant-stimulated cellular response at 80 uM measured after 24 hrs by luciferase reporter gene assay", "summary_of_the_method": "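Donor PBMCs were activated for 24 h with R848 at 5 µg/ml, and the supernatants (containing IFN-γ) were collected. HEK-293 ISRE-Luc reporter cells, not PBMCs, were then stimulated with these supernatants diluted 1/8 to 1/64, in the presence of DMSO or compound at 80 μM. Luciferase was read at 24 h and normalized to cells given the 1/8 dilution. Three independent experiments; two-way ANOVA with Bonferroni.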"}, "[6]": {"target": "T1, Dihydroorotate dehydrogenase (quinone), mitochondrial", "assay": "Inhibition of DHODH in human HEK293 cells transfected with ISRE-luciferase reporter gene assessed as increase in 125 IU/ml IFN-alpha stimulated MX2 mRNA expression at 80 uM measured after 16 hrs by RT-qPCR analysis relative to control", "summary_of_the_method": "as §1"}, "[7]": {"target": "T1, Dihydroorotate dehydrogenase (quinone), mitochondrial", "assay": "Inhibition of DHODH in human HEK293 cells assessed as effect on intracellular purine level measured after 24 hrs by HPLC coupled spectrophotometry", "summary_of_the_method": "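HEK-293 cells plated at 1×10^6 per well, treated 24 h later with compound (80 µM final) or DMSO for 24 h. Pellets deproteinized with 6% perchloric acid, neutralized with Na2CO3, analysed by C18 HPLC at 45°C with ion-pair phosphate/MeOH gradient, detected at 254 nm against reference nucleoside calibration curves. Normalized to viable cell number and DMSO controls.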"}, "[8]": {"target": "T1, Dihydroorotate dehydrogenase (quinone), mitochondrial", "assay": "Inhibition of DHODH in human HEK293 cells transfected with ISRE-luciferase reporter gene assessed as increase in 30 IU/ml IFN-alpha stimulated IFITM3 mRNA expression at 80 uM measured after 16 hrs by RT-qPCR analysis relative to control", "summary_of_the_method": "as §1"}, "[9]": {"target": "T1, Dihydroorotate dehydrogenase (quinone), mitochondrial", "assay": "Inhibition of DHODH in human HEK293 cells transfected with ISRE-luciferase reporter gene assessed as increase in 250 IU/ml IFN-alpha stimulated IFIT5 mRNA expression at 80 uM measured after 16 hrs by RT-qPCR analysis relative to control", "summary_of_the_method": "as §1"}, "[10]": {"target": "T1, Dihydroorotate dehydrogenase (quinone), mitochondrial", "assay": "Inhibition of DHODH in human HEK293 cells transfected with ISRE-luciferase reporter gene assessed as increase in 250 IU/ml IFN-alpha stimulated IFIT2 mRNA expression at 80 uM measured after 16 hrs by RT-qPCR analysis relative to control", "summary_of_the_method": "as §1"}, "[11]": {"target": "T1, Dihydroorotate dehydrogenase (quinone), mitochondrial", "assay": "Inhibition of DHODH in human HEK293 cells transfected with ISRE-luciferase reporter gene assessed as increase in 30 IU/ml IFN-alpha stimulated IFIT5 mRNA expression at 80 uM measured after 16 hrs by RT-qPCR analysis relative to control", "summary_of_the_method": "as §1"}, "[12]": {"target": "T1, Dihydroorotate dehydrogenase (quinone), mitochondrial", "assay": "Inhibition of DHODH in human HEK293 cells transfected with ISRE-luciferase reporter gene assessed as increase in 30 IU/ml IFN-alpha stimulated MX2 mRNA expression at 80 uM measured after 16 hrs by RT-qPCR analysis relative to control", "summary_of_the_method": "as §1"}, "[13]": {"target": "T1, Dihydroorotate dehydrogenase (quinone), mitochondrial", "assay": "Inhibition of DHODH in human HEK293 cells transfected with ISRE-luciferase reporter gene assessed as increase in 125 IU/ml IFN-alpha stimulated PKR mRNA expression at 80 uM measured after 16 hrs by RT-qPCR analysis relative to control", "summary_of_the_method": "as §1"}, "[14]": {"target": "T1, Dihydroorotate dehydrogenase (quinone), mitochondrial", "assay": "Inhibition of DHODH in human HEK293 cells transfected with ISRE-luciferase reporter gene assessed as increase in 30 IU/ml IFN-alpha stimulated ISG15 mRNA expression at 80 uM measured after 16 hrs by RT-qPCR analysis relative to control", "summary_of_the_method": "as §1"}, "[15]": {"target": "T1, Dihydroorotate dehydrogenase (quinone), mitochondrial", "assay": "Inhibition of DHODH in human HEK293 cells assessed as increase in gammaH2AX phosphorylation measured after 24 hrs by immunostaining based flow cytometry", "summary_of_the_method": "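Cells treated 24 h with compound (80 µM), harvested, trypsinized, fixed 30 min in 4% PFA, permeabilized 5 min. Stained with anti-γH2AX mouse monoclonal (1/400) or isotype control, 45 min at 4°C, then Alexa Fluor 488 anti-mouse secondary (1/500) 45 min at 4°C. Analysed by flow cytometry; means ± SD of three independent experiments.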"}, "[16]": {"target": "T1, Dihydroorotate dehydrogenase (quinone), mitochondrial", "assay": "Inhibition of DHODH in human HEK293 cells transfected with ISRE-luciferase reporter gene assessed as increase in 250 IU/ml IFN-alpha stimulated IFITM3 mRNA expression at 80 uM measured after 16 hrs by RT-qPCR analysis relative to control", "summary_of_the_method": "as §1"}, "[17]": {"target": "T1, Dihydroorotate dehydrogenase (quinone), mitochondrial", "assay": "Inhibition of DHODH in human HEK-293 cells transfected with ISRE-luciferase reporter gene assessed as increase in 150 IU/ml IFN-alpha mediated cellular response at 80 uM in presence of PF477736 CHK1 inhibitor measured after 24 hrs by luciferase reporter gene assay", "conditions": "HEK293", "summary_of_the_method": "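ISRE-Luc HEK-293 cells given IFN-α (150 IU/ml) alone or with test compound (80 µM), with or without the MRE11 inhibitor mirin, ATR inhibitor AZD6738, CHK1 inhibitor PF477736 or P300/CBP inhibitor C636. Firefly luciferase read 24 h later, normalized to IFN-α alone. Means ± SD of at least three independent experiments.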"}}, "note": "Calls of active or inactive are those of the source. The calls are words filed in the database; no cut-off is given here."}
{"compound": "O=C1OC2(CCCCC2)c2ccn(C3CC3)c(=O)c21", "values": [{"measurement": "fold change (FC)", "setting": "[1]", "value": 39}, {"measurement": "fold change (FC)", "setting": "[2]", "value": 99}, {"measurement": "fold change (FC)", "setting": "[3]", "value": 61}, {"measurement": "fold change (FC)", "setting": "[4]", "value": 12}, {"measurement": "Activity", "setting": "[5]", "value": "Active"}, {"measurement": "fold change (FC)", "setting": "[6]", "value": 20}, {"measurement": "Activity", "setting": "[7]", "value": "inactive"}, {"measurement": "fold change (FC)", "setting": "[8]", "value": 6}, {"measurement": "fold change (FC)", "setting": "[9]", "value": 5}, {"measurement": "fold change (FC)", "setting": "[10]", "value": 165}, {"measurement": "fold change (FC)", "setting": "[11]", "value": 3}, {"measurement": "fold change (FC)", "setting": "[12]", "value": 7}, {"measurement": "fold change (FC)", "setting": "[13]", "value": 3}, {"measurement": "fold change (FC)", "setting": "[14]", "value": 21}, {"measurement": "Activity", "setting": "[15]", "value": "Active"}, {"measurement": "fold change (FC)", "setting": "[16]", "value": 15}, {"measurement": "Activity", "setting": "[17]", "value": "inactive"}]}
